Experimental data: PMC6828636 (European Journal of Drug Metabolism and Pharmacokinetics, 2019)

Assays:
[1] = molecular target: T1, BCRP (Homo sapiens, UniProt Q9UNQ0); test: BCRP inhibition in Caco-2 cells; format: in vitro ADME
T1 sequence (Q9UNQ0 1-655): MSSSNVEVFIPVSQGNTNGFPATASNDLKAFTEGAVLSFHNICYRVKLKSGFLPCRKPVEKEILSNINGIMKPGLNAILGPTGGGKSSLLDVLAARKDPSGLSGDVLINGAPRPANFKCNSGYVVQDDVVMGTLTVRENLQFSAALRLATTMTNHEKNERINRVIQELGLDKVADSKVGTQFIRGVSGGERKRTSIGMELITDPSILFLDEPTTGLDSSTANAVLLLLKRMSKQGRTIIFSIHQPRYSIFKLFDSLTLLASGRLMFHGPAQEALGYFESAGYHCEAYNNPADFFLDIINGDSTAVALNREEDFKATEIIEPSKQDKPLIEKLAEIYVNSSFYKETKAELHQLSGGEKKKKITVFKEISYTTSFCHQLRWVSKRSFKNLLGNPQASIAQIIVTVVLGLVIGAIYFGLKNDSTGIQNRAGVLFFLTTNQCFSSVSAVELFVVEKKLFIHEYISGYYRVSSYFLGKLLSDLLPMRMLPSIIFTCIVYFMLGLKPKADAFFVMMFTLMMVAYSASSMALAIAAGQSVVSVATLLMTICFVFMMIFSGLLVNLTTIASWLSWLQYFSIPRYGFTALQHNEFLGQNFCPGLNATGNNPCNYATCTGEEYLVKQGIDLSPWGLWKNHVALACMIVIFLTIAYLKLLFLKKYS
Outline: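 Efflux transporter inhibition in Caco-2 monolayers. Test compound at 0.25–60 μM. Probe/reference-inhibitor pairs were digoxin/cyclosporin A (P-gp) and cladribine/Ko143 (BCRP). Probe transport was measured with and without test compound, and IC50 was derived from that inhibition.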

[2] = molecular target: T1, BCRP; test: Efflux in CPT-B1 cells; format: in vitro ADME; settings: Caco-2
Outline: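 Bidirectional transport was measured in wildtype Caco-2 cells and in proprietary derivatives with reduced BCRP (CPT-B1) or P-gp (CPT-P1) expression. Test compound was used at 0.5, 2 and 10 μM in wildtype cells and at 2 μM in the reduced-expression lines. Probe substrates served as positive controls and reference inhibitors as negative controls. Efflux ratios were calculated.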

[3] = format: in vivo, human; settings: healthy male volunteers
[4] = Phase I study: darolutamide effect on rosuvastatin pharmacokinetics; format: in vivo, human; settings: darolutamide 600 mg BID with single dose rosuvastatin 5 mg
[5] = rodents; cited from earlier work
[6] = system: CYP3A4; settings: healthy volunteers; ref data on file; cited from earlier work
[7] = molecular target: T2, UGT1A1 (Homo sapiens, UniProt P22309); test: UGT1A1 inhibition in human liver microsomes; format: in vitro ADME; settings: read-out: Ki, UGT1A1
T2 sequence (P22309 26-533): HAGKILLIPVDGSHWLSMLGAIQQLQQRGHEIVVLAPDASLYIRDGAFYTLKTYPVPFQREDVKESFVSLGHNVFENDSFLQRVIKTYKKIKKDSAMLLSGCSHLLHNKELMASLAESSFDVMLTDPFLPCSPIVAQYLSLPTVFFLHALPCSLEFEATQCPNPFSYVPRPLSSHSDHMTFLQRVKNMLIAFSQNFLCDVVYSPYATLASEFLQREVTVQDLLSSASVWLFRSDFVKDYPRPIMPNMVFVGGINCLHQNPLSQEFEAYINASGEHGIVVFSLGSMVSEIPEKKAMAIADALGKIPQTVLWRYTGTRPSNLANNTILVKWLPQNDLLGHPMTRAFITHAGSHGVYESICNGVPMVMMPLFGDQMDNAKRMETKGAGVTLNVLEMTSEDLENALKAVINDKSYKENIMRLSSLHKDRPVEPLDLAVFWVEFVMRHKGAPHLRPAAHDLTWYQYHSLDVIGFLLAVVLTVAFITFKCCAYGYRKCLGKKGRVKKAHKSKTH
Outline: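 Glucuronidation of UGT-selective substrates was measured in human liver microsomes with and without test compound, using a rank-order approach. Standard inhibitors for each isoform were incubated in parallel as positive controls.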

[8] = system: CYP2B6; format: in vitro ADME; settings: primary human hepatocytes, three donors, 3 days dosing, 0.005–10 mg/l
[9] = molecular target: T1, BCRP; test: Efflux in BCRP-MDCK cells; format: in vitro ADME; settings: reduced in the presence of BCRP-specific inhibitor Ko143

Structure (SMILES)	IC50 [1]	efflux ratio at 2 μM [2]	safety with concomitant dabigatran etexilate or midazolam [3]	effect of rosuvastatin on darolutamide exposure [4]	penetration of the blood-brain barrier [5]	share of clearance attributed to CYP3A4 metabolism [6]	Ki [7]	maximal fold induction of CYP2B6 [8]	efflux ratio [9]
CC(O)c1cc(C(=O)N[C@@H](C)Cn2ccc(-c3ccc(C#N)c(Cl)c3)n2)[nH]n1 (stereo partly drawn) [Darolutamide, darolutamide]	1.3 µM	36	No safety concerns were identified	no clinically relevant effects	low penetration	30%			
CC(=O)c1cc(C(=O)N[C@@H](C)Cn2ccc(-c3ccc(C#N)c(Cl)c3)n2)[nH]n1 [Keto-darolutamide, keto-darolutamide]							8.13 µM	< 2 fold	> 2
